Results reported in publication PMC3866226 (Molecular pharmaceutics, 2013).
“And” between values parts separate entries of the source, which are not always exact repeats. Equal entries are not always repeated. “Also recorded” adds a separate entry of the source. Bridge positions count the residues as written; N and C are the ends. Square brackets hold non-standard residues; d marks the D form. Peptide text beside a SMILES is read from it.

Assays:
B16/F1 melanoma cells [1] = experiment: Cellular internalization; format: cell-based, murine; settings: after 20 min of incubation at 25 °C, acid wash pH 4.5, n=3
Method in brief: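 Cells at 2.5×10^5/well were grown overnight at 37 °C and washed with binding medium (MEM, 25 mM HEPES pH 7.4, 0.2% BSA, 0.3 mM 1,10-phenanthroline). They were incubated at 25 °C with ~200,000 cpm HPLC-purified radiopeptide for 20–120 min (n=3). Membrane-bound activity was stripped with 40 mM sodium acetate pH 4.5/0.9% NaCl/0.2% BSA. Cells were lysed in 1 N NaOH for 5 min; both fractions were gamma-counted.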

B16/F1 melanoma cells [2] = experiment: Cellular efflux; format: cell-based, murine; settings: loaded 2 h at 25 °C, then 2 h of incubation in the culture medium
Method in brief: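 B16/F1 cells were seeded at 2.5×10^5/well and grown overnight at 37 °C. They were loaded with radiopeptide for 2 h at 25 °C and rinsed twice with ice-cold PBS. Release into culture medium was then monitored. At 20, 40, 60, 90 and 120 min, surface-bound and intracellular radioactivity were collected separately and gamma-counted.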

[3] = Biodistribution in B16/F1 melanoma-bearing C57 mice; format: in vivo, mouse; settings: female, C57, mouse, iv, 0.037 MBq, total radioactivity
Method in brief: (§1)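 Female C57 mice bore subcutaneous right-flank tumours from 1×10^6 B16/F1 cells (~0.2 g at 10 days). Radiopeptide, 0.037 MBq in pH 7.4 saline, went in via tail vein. Groups of 4 were killed at 0.5, 2, 4 and 24 h; tumours and organs were weighed and gamma-counted. Blood was taken as 6.5% body weight. Blockade: co-injected 10 µg (6.1 nmol) unlabeled NDP-MSH, 2 h. Results as %ID/g or %ID, mean ± SD, n=4.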

[4] = tested on: B16/F1 melanoma-bearing C57 mice; experiment: as above; format: in vivo, mouse
Method in brief: as §1

[5] = tested on: B16/F1 melanoma-bearing C57 mice; experiment: Effect of L-lysine co-injection on renal and tumor uptake; format: in vivo, mouse; settings: 2 h post-injection, 15 mg L-lysine
Method in brief: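 Groups of 4 tumour-bearing C57 mice received 0.037 MBq radiopeptide mixed with 15 mg L-lysine via injection. Mice were killed at 2 h, and tumours and organs were weighed and gamma-counted. Uptake with versus without L-lysine was compared by unpaired Student's t-test, significance p<0.05.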

[6] = tested on: B16/F1 melanoma-bearing C57 mice; experiment: Urinary metabolites by radio-HPLC; format: in vivo, mouse; settings: urine at 2 h post-injection of ~3.7 MBq via tail vein
[7] = tested on: B16/F1 melanoma-bearing C57 mice; experiment: Melanoma imaging by small animal SPECT/CT; format: in vivo, mouse; settings: 2 h post-injection of 7.4 MBq via tail vein

## CC(C)[C@H](NC(=O)[C@@H]1CCCN1C(=O)[C@H](CCCNC(=N)N)NC(=O)[C@H](CS)NC(=O)[C@H](Cc1c[nH]c2ccccc12)NC(=O)[C@H](CCCNC(=N)N)NC(=O)[C@@H](Cc1ccccc1)NC(=O)[C@H](Cc1c[nH]cn1)NC(=O)[C@H](CCC(=O)O)NC(=O)[C@H](CS)NC(=O)[C@H](CS)NC(=O)[C@H](CCCCN)NC(=O)[C@@H]1CC(=O)N[C@@H](CCCNC(=N)N)C(=O)N[C@@H](C(C)C)C(=O)N[C@@H](CC(=O)O)C(=O)N[C@H](Cc2ccc(O)cc2)C(=O)N1)C(N)=O [^99mTc-RVD-Lys-(Arg^11)CCMSH, metal not drawn] (RVD[dY]DKCCEH[dF]RWCRPV-NH2; lactam N-5)
B16/F1 melanoma cells [1]
  Activity internalized in the cells: ~72%
B16/F1 melanoma cells [2]
  Activity remained inside the cells (cellular efflux): 70%
[3]; blood
  tissue uptake at 0.5 h: 1.5 ± 0.52 %ID/g
  tissue uptake at 2 h: 0.49 ± 0.05 %ID/g
  tissue uptake at 4 h: 0.54 ± 0.45 %ID/g
  tissue uptake at 24 h: 0.07 ± 0.02 %ID/g
[3]; bone
  tissue uptake at 0.5 h: 1.6 ± 0.73 %ID/g
  tissue uptake at 2 h: 0.57 ± 0.08 %ID/g
  tissue uptake at 4 h: 0.54 ± 0.28 %ID/g
  tissue uptake at 24 h: 0.47 ± 0.05 %ID/g
[3]; brain
  tissue uptake at 0.5 h: 0.15 ± 0.05 %ID/g
  tissue uptake at 2 h: 0.04 ± 0.01 %ID/g
  tissue uptake at 4 h: 0.02 ± 0.01 %ID/g
  tissue uptake at 24 h: 0.03 ± 0.01 %ID/g
[3]; heart
  tissue uptake at 0.5 h: 0.74 ± 0.43 %ID/g
  tissue uptake at 2 h: 0.26 ± 0.15 %ID/g
  tissue uptake at 4 h: 0.16 ± 0.03 %ID/g
  tissue uptake at 24 h: 0.1 ± 0.07 %ID/g
[3]; intestines
  tissue uptake dose at 0.5 h: 1.36 ± 0.27 %ID
  tissue uptake dose at 2 h: 1.59 ± 1.08 %ID
  tissue uptake dose at 4 h: 0.95 ± 0.3 %ID
  tissue uptake dose at 24 h: 0.44 ± 0.22 %ID
[3]; kidneys
  tissue uptake at 0.5 h: 90.2 ± 15.4 %ID/g
  tissue uptake at 2 h: 94 ± 18.3 %ID/g
  tissue uptake at 4 h: 73.9 ± 3.73 %ID/g
  tissue uptake at 24 h: 44.3 ± 12.1 %ID/g
[3]; liver
  tissue uptake at 0.5 h: 1.86 ± 0.17 %ID/g
  tissue uptake at 2 h: 1.4 ± 0.34 %ID/g
  tissue uptake at 4 h: 1.59 ± 0.13 %ID/g
  tissue uptake at 24 h: 1.21 ± 0.26 %ID/g
[3]; lung
  tissue uptake at 0.5 h: 2.01 ± 0.97 %ID/g
  tissue uptake at 2 h: 0.87 ± 0.4 %ID/g
  tissue uptake at 4 h: 0.49 ± 0.43 %ID/g
  tissue uptake at 24 h: 0.19 ± 0.1 %ID/g
[3]; muscle
  tissue uptake at 0.5 h: 11.2 ± 6.02 %ID/g
  tissue uptake at 2 h: 0.17 ± 0.1 %ID/g
  tissue uptake at 4 h: 0.1 ± 0.07 %ID/g
  tissue uptake at 24 h: 0.26 ± 0.02 %ID/g
[3]; pancreas
  tissue uptake at 0.5 h: 0.62 ± 0.25 %ID/g
  tissue uptake at 2 h: 0.1 ± 0.02 %ID/g
  tissue uptake at 4 h: 0.08 ± 0.08 %ID/g
  tissue uptake at 24 h: 0.18 ± 0.07 %ID/g
[3]; skin
  tissue uptake at 0.5 h: 9.59 ± 0.62 %ID/g
  tissue uptake at 2 h: 0.69 ± 0.18 %ID/g
  tissue uptake at 4 h: 0.35 ± 0.08 %ID/g
  tissue uptake at 24 h: 0.42 ± 0.27 %ID/g
[3]; spleen
  tissue uptake at 0.5 h: 0.82 ± 0.43 %ID/g
  tissue uptake at 2 h: 0.4 ± 0.1 %ID/g
  tissue uptake at 4 h: 0.5 ± 0.15 %ID/g
  tissue uptake at 24 h: 0.34 ± 0.06 %ID/g
[3]; stomach
  tissue uptake at 0.5 h: 1.92 ± 0.53 %ID/g
  tissue uptake at 2 h: 1.21 ± 0.61 %ID/g
  tissue uptake at 4 h: 0.96 ± 0.27 %ID/g
  tissue uptake at 24 h: 0.4 ± 0.13 %ID/g
[3]; tumor / blood
  tissue to tissue ratio at 0.5 h: 11.1
  tissue to tissue ratio at 2 h: 34.9
  tissue to tissue ratio at 4 h: 36.4
  tissue to tissue ratio at 24 h: 126
[3]; tumor / kidneys
  tissue to tissue ratio at 0.5 h: 0.19
  tissue to tissue ratio at 2 h: 0.18
  tissue to tissue ratio at 4 h: 0.27
  tissue to tissue ratio at 24 h: 0.2
[3]; tumor / lung
  tissue to tissue ratio at 0.5 h: 8.31
  tissue to tissue ratio at 2 h: 19.7
  tissue to tissue ratio at 4 h: 40.1
  tissue to tissue ratio at 24 h: 46.4
[3]; tumor
  tissue uptake at 0.5 h: 16.7 ± 5.31 %ID/g
  tissue uptake at 2 h: 17.1 ± 3.82 %ID/g
  tissue uptake at 4 h: 19.6 ± 4.68 %ID/g
  tissue uptake at 24 h: 8.81 ± 2.13 %ID/g
[3]; tumor/liver
  tissue to tissue ratio at 0.5 h: 8.98
  tissue to tissue ratio at 2 h: 12.2
  tissue to tissue ratio at 4 h: 12.3
  tissue to tissue ratio at 24 h: 7.28
[3]; tumor/muscle
  tissue to tissue ratio at 0.5 h: 1.48
  tissue to tissue ratio at 2 h: 101
  tissue to tissue ratio at 4 h: 196
  tissue to tissue ratio at 24 h: 33.9
[3]; urine
  dose excreted at 0.5 h: 44.5 ± 3.12%
  dose excreted at 2 h: 59.2 ± 9.65%
  dose excreted at 4 h: 67.5 ± 10%
  dose excreted at 24 h: 76.8 ± 8.21%
[4]; 0.5 h post-injection
  Renal uptake as % of the renal uptake of ^99mTc-RTD-Lys-(Arg^11)CCMSH: 62%
[4]; 2 h post-injection
  Renal uptake as % of the renal uptake of ^99mTc-RTD-Lys-(Arg^11)CCMSH: 70%
[4]; 2 h post-injection, NDP blockade
  Uptake ratio Tumor/Blood: 2.75
[4]; 4 h post-injection
  Renal uptake as % of the renal uptake of ^99mTc-RTD-Lys-(Arg^11)CCMSH: 70%
[5]; versus without L-lysine
  Reduction of renal uptake by L-lysine co-injection: 41% and 40–50%
[5]; p>0.05
  Effect of L-lysine co-injection on tumor uptake: didn't affect the tumor uptake; also recorded: without affecting their tumor uptake
[6]
  Remained intact in the urine: Approximately 70%
  Transformed to a more hydrophobic compound in the urine: 30%
[7]
  Visualization of flank B16/F1 melanoma lesions by SPECT/CT: clearly visualized
